Screening results deposited in PubChem BioAssay by several laboratories.
Rows were chosen to be rich in hits. Some 3.1% of all compounds tested hit in one or more screens of this group.
HCV core dimer = blocks dimerization of HCV core protein; TR-FRET GST/Flag-core106 dimerization, 1536-well; inhibition, % at 5 µM; hit rate 0.33% among 300,000;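 active = inhibition above the mean of all tested compounds plus 3 SD, set per screening campaign, cut at about 45% in these data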
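Assay system: Tagged HCV core106 pair (GST and Flag) | Buffer or medium: KF-containing HEPES buffer, pH 7.45, DTT, CHAPS, BSA | Also added: Eu donor and XL665 acceptor anti-tag antibodies | Dosing: One concentration, 5 µM, in 0.5% DMSO | Timing: 4 h at 22.5 °C | Technique: TR-FRET 671 and 617 nm emission | Repeats: Singlicate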
VIM-2 inhibitor = inhibitors of Pseudomonas aeruginosa VIM-2 metallo-beta-lactamase; purified VIM-2, nitrocefin hydrolysis, epi-absorbance fluorescence; hit rate 0.89% among 290,000; inhibition, % at 5.6 µM;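 active = inhibition above the mean of all tested compounds plus 3 SD, cutoff set per screening run, cut at about 7.5% in these data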;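 note: red hydrolysis product quenches plate fluorescence so inhibitors raise well fluorescence; 0% = enzyme with DMSO and 100% = DMSO without enzyme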
NS3 helicase inh = inhibitors of Hepatitis C virus NS3 helicase. NS3 helicase DNA unwinding, Cy5 molecular beacon fluorescence. inhibition, % at 10.9 µM. hit rate 0.56% among 290,000. AID 1800;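 active = inhibition above the mean of all tested compounds plus 3 SD, set per campaign, cut at about 35% in these data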;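 note: 0% = DMSO wells and 100% = thioflavine S control wells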
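Material: hepatitis C virus NS3 helicase domain fragment enzyme; measured by: Cy5 fluorescence, 0 and 60 min reads; control set: DMSO and thioflavine S; incubation: 60 min unwinding reaction at 25 °C after ATP addition; read-out basis: % inhibition from 60/0 min fluorescence ratio, DMSO 0%, thioflavine S 100%; repeats: singlicate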
SUMO HTRF inh = inhibitors of human SUMOylation (UBC9); P63279; HTRF SUMOylation assay, SAE1/SAE2 + UBC9, in vitro; inhibition, % at 35 µM; hit rate 0.36% among 290,000; AID 2006; in the data active = inhibition above about 50%, passing the limit was not always enough; inconclusive = no clear call, values can overlap the other calls
Target sequence (P63279 whole entry, looked up): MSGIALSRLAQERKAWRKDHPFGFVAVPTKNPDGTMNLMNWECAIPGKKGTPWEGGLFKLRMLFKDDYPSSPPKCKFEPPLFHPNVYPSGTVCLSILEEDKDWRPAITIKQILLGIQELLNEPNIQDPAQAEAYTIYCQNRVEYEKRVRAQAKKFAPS
PHOSPHO1 block = blocks human PHOSPHO1 phosphatase activity. Q8TCT1. recombinant PHOSPHO1, absorbance phosphatase assay. inhibition, % at 13.3 µM. hit rate 1.1% among 290,000; in the data active = inhibition above about 60%
Target sequence (Q8TCT1 whole entry, looked up): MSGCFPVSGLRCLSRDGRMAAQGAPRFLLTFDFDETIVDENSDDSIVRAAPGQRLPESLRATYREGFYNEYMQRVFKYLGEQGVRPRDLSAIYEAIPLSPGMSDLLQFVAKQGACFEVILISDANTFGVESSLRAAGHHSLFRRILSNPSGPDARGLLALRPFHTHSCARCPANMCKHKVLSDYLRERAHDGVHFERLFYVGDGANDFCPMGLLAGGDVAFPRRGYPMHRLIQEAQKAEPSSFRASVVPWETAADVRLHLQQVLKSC
IMP-1 inh = blocks Pseudomonas aeruginosa IMP-1 metallo-beta-lactamase; inhibition, % at 5.6 µM; hit rate 0.45% among 290,000; purified IMP-1, nitrocefin hydrolysis, epi-absorbance fluorescence;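 active = inhibition above the mean plus 3 SD of all compounds in the same screening run, cut at about 4.5% in these data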;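 note: 0% = IMP-1 with DMSO and 100% = DMSO wells lacking enzyme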
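Test system: recombinant IMP-1 enzyme, purified / Medium: HEPES buffer pH 7.1 with ZnSO4 and Brij 35 / Doses: single dose, 5.6 µM / Times: 25 °C, 15 min preincubation, 25 min reaction / Detection: Epi-absorbance via hydrolysed-nitrocefin quenching of white-plate fluorescence, 480/530 nm, EDTA stop / Evaluation: percent inhibition from optical density relative to buffer-blank wells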
Numbers without * were called inactive; ? = inconclusive; · = no result shown.

SMILES | HCV core dimer | VIM-2 inhibitor | NS3 helicase inh | SUMO HTRF inh | PHOSPHO1 block | IMP-1 inh
CCOc1ccc(N=c2scc(-c3ccccc3)n2CCO)cc1 | -3 | -4 | -1 | 10 | 98* | -1
CCOC(=O)c1c(-c2ccccc2)oc2ccc(OC(C)C(=O)O)cc12 (stereo unspecified) | 8 | -1 | 10 | 55* | 8 | -3
Clc1ccc(OCc2nnc(SCc3nc4ccccc4[nH]3)n2Cc2ccco2)cc1 | 9 | -3 | 2 | -23 | 74* | -2
Cc1ccc(NC(=O)CCCN2C(=O)/C(=C/C=C/c3ccccc3)SC2=S)cc1 | 57* | 1 | 19 | 21 | -16 | 7.2*
Cc1cccc(-c2nnc(SCc3ccc(C#N)cc3)n2Cc2ccco2)c1 | 4 | -1 | -1 | -31 | 64* | -2
COc1ccc(NC(=O)Nc2ccc3c(c2)CCC3)cc1 | 1 | -3 | 2 | -4 | 42 | -3
CCCCn1c(N)c(N(CCOC)C(=O)CSc2nnc(C)n2-c2ccc(OC)cc2)c(=O)[nH]c1=O | -6 | · | · | · | · | ·
O=C(N/N=C\c1cn[nH]c1-c1ccc(Cl)cc1)c1cccs1 | 2 | -5 | -1 | 52* | 42 | -4
O=C(CCN1C(=O)/C(=C\C=C\c2ccccc2)SC1=S)Nc1ccccc1C(=O)O | 23 | 0 | 0 | 23 | 20 | 8.1*
COc1ccc(CC(=O)Nc2ccc(-c3cn4ccccc4n3)cc2)cc1 | 3 | -4 | -4 | 27 | 3 | -1
CCc1[nH]nc(C(=O)N2CCCC(N3CCN(c4ccccc4C)CC3)C2)c1C (stereo unspecified) | 1 | -2 | -2 | 4 | 31 | -2
C=CCN1C(=O)c2ccc(C(=O)Nc3ccccn3)cc2C1=O | -3 | · | · | · | · | ·
CC1=CC(C)C(C(=O)O)C(C(=O)N2CCN(C)CC2)C1 (stereo unspecified) | 0 | 9.3* | -1 | 17 | 44 | -2
Cc1nc(SCC(=O)c2cc3ccccc3oc2=O)c(C#N)c(-c2ccccc2)c1C(=O)Nc1ccccc1 | 18 | -4 | 28 | 28 | -11 | -4
COc1ccc(C(=O)Nc2ccc(NC(=O)Cc3ccccc3)cn2)cc1 | -9 | -3 | -1 | 19 | 35 | 0
CCOc1ccc(N(C)c2ccc(/C=C3/SC(=S)NC3=O)cc2)cc1 | 11 | 2 | 33 | 23 | -12 | 6.5*
C=CCc1cccc2cc(C(=O)Nc3ccc(S(=O)(=O)Nc4nnc(CC)s4)cc3)c(=O)oc12 | 17 | -2 | 22 | 22 | 85* | -2
Cc1cc(C(=O)CN2C(=O)c3ccccc3S2(=O)=O)c(C)n1CC1CCCO1 (stereo unspecified) | 1 | 6 | 2 | 5 | 14 | 9.4*
C[C@H](NC(=O)C1CC(=O)N(c2ccc3c(c2)OCCO3)C1)C(=O)N1CCCCC1 (stereo partly specified) | -11 | -2 | 1 | · | 18 | -3
CCOC(=O)N1CCC(NC(=O)c2cccc3c2C(=O)N(c2ccc(OC)cc2)C3)CC1 | 59* | 2 | 18 | 6 | -3 | -4
COc1ccc(C(=O)NC(=S)NNC(=O)c2ccco2)cc1 | -21 | -4 | 5 | -30 | -61 | -3
O=C(NC(=S)NCc1ccccc1)c1cccs1 | -1 | -2 | -4 | -2 | 17 | 0
O=C(c1ccccc1)N1CCN(CC(O)Cn2ccc3ccccc32)CC1 (stereo unspecified) | -1 | -3 | -6 | 3 | 66* | -2
COc1cc(NC(=O)CSc2ncnc3c2cnn3Cc2ccccc2)cc(OC)c1 | -1 | -1 | -2 | -3 | 29 | 4.5*
CN(C)S(=O)(=O)c1cccc(NC(=O)COC(=O)CNC(=O)c2cccc([N+](=O)[O-])c2)c1 | 0 | 0 | 1 | -15 | 4 | -3
SMILES | HCV core dimer | VIM-2 inhibitor | NS3 helicase inh | SUMO HTRF inh | PHOSPHO1 block | IMP-1 inh
Cc1cc(=O)[nH]c(SCC(=O)N(CCC#N)c2ccccc2)c1C#N | 2 | -2 | -6 | 2 | 4 | 0
Cc1cc(C)c(S(=O)(=O)/N=C2/C=C(Sc3ncn[nH]3)C(=O)c3ccccc32)cc1C | -11 | -2 | 18 | 90* | 69* | -3
CCOC(=O)Nc1ccc(C(=O)/C=C/c2ccccc2)cc1 | 1 | -1 | -15 | 30 | 12 | -2
CC1CC(C)(C)CC2(C1)NC(=S)N(c1ccccc1)N2 (stereo unspecified) | -2 | -5 | 0 | 4 | 98* | -2
O=C(NC1CCCCC1)C(c1ccccc1)N(C(=O)c1csnn1)C1CC1 (stereo unspecified) | 4 | -1 | -1 | 5 | 14 | -3
COc1cc(/C=C2\C(=O)NN(c3ccccc3)C2=O)ccc1OCC(N)=O | -5 | -2 | 15 | -6 | 16 | -1
COc1cc(/C=C(/C#N)c2ccc(F)cc2)ccc1Oc1ccc([N+](=O)[O-])cn1 | 1 | -3 | 0 | 3 | -14 | -3
S=c1c2c(nc3nc[nH]n13)CCC2 | -2 | -2 | 4 | 13 | 93* | -10
CCO[C@H]1OC(C(=O)NCc2nc3ccccc3[nH]2)=C[C@@H](c2ccc3c(c2)OCO3)[C@@H]1CCCO | -1 | · | · | · | · | ·
COc1ccc(CC(=O)OCc2cc3ccccc3[nH]c2=O)cc1 | 1 | -2 | -3 | 23 | 0 | 0
COc1ccc2cc(C(c3nnnn3C3CCCC3)N3CCOCC3)c3nnnn3c2c1 (stereo unspecified) | 1 | 3 | 7 | 3 | 19 | -2
Cn1c(-c2sc3cc(C(F)(F)F)cnc3c2-c2cccnc2)n[nH]c1=S | -4 | -1 | 8 | 20 | 92* | -1
CCN1CCN(c2c(/C=C3\SC(=S)N(Cc4ccco4)C3=O)c(C)c(C#N)c(=O)n2C)CC1 | 28 | 1 | -73 | 24 | -16 | 6.4*
C=CCOC(=O)C1=C(C)NC(SCC(=O)Nc2nccs2)=C(C#N)C1c1ccc(Cl)cc1 (stereo unspecified) | 33 | -4 | 12 | 25 | 67* | 1
O=C(Cc1cnc2ncnn2c1)N1CCc2c([nH]c3ccccc23)C1c1ccccc1F (stereo unspecified) | 3 | -6 | 3 | 10 | 52 | -3
O=C(CNC(=O)c1ccccc1F)N/N=C\C=C\c1ccccc1 | -9 | -1 | 0 | 10 | 26 | 0
COc1ccc(NC(=S)NNC(=O)Cn2nc([N+](=O)[O-])cc2C)cc1 | -5 | 2 | 13 | 0 | 79* | -2
Cn1c(=O)[nH]c(=O)c2c1nc1n2CCCN1Cc1ccccc1 | -1 | 0 | 0 | 27 | 20 | -1
Cc1ccc(Cn2ccc(NC(=O)c3nn(C)cc3[N+](=O)[O-])n2)cc1 | -1 | -1 | 1 | 2 | 4 | -2
O=C(O)c1sccc1Oc1ccc(NS(=O)(=O)c2ccccc2)cc1 | 1 | 3 | 12 | 0 | 6 | -2
COc1ccc2c(CCNC(=O)Nc3ccccc3)c[nH]c2c1 | -6 | 1 | -5 | -12 | 63* | 1
